From the RNAGym collection of RNA variant scans (doi:10.1126/science.aae0568)
Variants at the floor of the assay were thinned out.

B1: tRNA (parent)
chain: GUUCCGUUGGCGUAAUGGUAACGCGUCUCCCUCCUAAGGAGAAGACUGCGGGUUCGAGUCCCGUACGGAACG

Variants of: B1
Experiment: yeast fitness relative to wild type (ratio to wild type); higher = fitter; tRNA-Arg(CCU), competitive growth, 37 C, YPD
Method in brief: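 Changes in genotype frequencies gave Darwinian fitness relative to wild type. Frequencies were read by 100-nucleotide paired-end sequencing of gene amplicons before and after pooled Saccharomyces cerevisiae strains, carrying tRNA-Arg(CCU) gene variants at the native locus, were competed in YPD at 37°C for 24 hours in six replicates. A genotype was kept only with ≥ 100 starting reads, and estimates < 0.5 were set to 0.5.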

Row | Variant | yeast fitness
1 | G9C U13C C31G A65U | ≤ 0.5
2 | G9C A14G C66U | ≤ 0.5
3 | G9C G67C | 0.746
4 | G10A A43C A65G | 0.589
5 | G9C A15U C60G C61G G68C | ≤ 0.5
6 | G9C U28A | 0.708
7 | G9C C11U A36C | ≤ 0.5
8 | G9C U19C G48A C49U | 0.634
9 | G9C A15C G52C | ≤ 0.5
10 | G9C C31G A40C | 0.597
11 | G10A A57C | 0.525
12 | G9C G23A A43U A57U | 0.561
13 | G9C C29U A36U A65G G67A | ≤ 0.5
14 | G9C A42U | 0.624
15 | G9C A42G | 0.673
16 | G10A A37U A45G C46G C55A | ≤ 0.5
17 | G9C U13A G25A A40C G67C | ≤ 0.5
18 | G9C C30G G38C G58C C66A | 0.535
19 | G9C A14G | 0.579
20 | G9C U32C A43C | ≤ 0.5
21 | G9C G51C G52A | ≤ 0.5
22 | G9C C11G C24U C31U U59G A70C | ≤ 0.5
23 | G9C A14U C24G U35G G50C | ≤ 0.5
24 | G9C A15C C29A G58A C61G A70U | ≤ 0.5

Row | Variant | yeast fitness
25 | G9A U26A A43U A65U | 0.562
26 | G9C A14C A20U G23C C31U C55U | ≤ 0.5
27 | G9C C27G C29G A36C | ≤ 0.5
28 | G10A A36C A70U | ≤ 0.5
29 | G9C G12C A14G A20C | ≤ 0.5
30 | G9C C27U C33G | ≤ 0.5
31 | G9C A14U C27G C29U C46U C60G | 0.596
32 | G9C G38C G48C | 0.582
33 | G9C G48C G58A A70U | 0.552
34 | G10A A21C C24A A65C A69C | ≤ 0.5
35 | G10A A20G U26C G39A | ≤ 0.5
36 | G9C G52U | 0.502
37 | G10A A20G G23A A37G A40C C66U | ≤ 0.5
38 | G9C U16C C30U | 0.506
39 | G9C C27A U28G | ≤ 0.5
40 | G9C C22G C62A | ≤ 0.5
41 | G9C G17A C27U | ≤ 0.5
42 | G9C U19C A69U | 0.656
43 | G9C C30U C31G | 0.632
44 | G9C A21G G44C U47C | ≤ 0.5
45 | G9C A21G C66U A69U | ≤ 0.5
46 | G9C C24U C30G G52A C61U | ≤ 0.5
47 | G9C A21U C27U G44A C66U | 0.602
48 | G10A A45U U53G | ≤ 0.5

Row | Variant | yeast fitness
49 | G10A A37G C49G | ≤ 0.5
50 | G9C U26C U54G | ≤ 0.5
51 | G9C A21G A69U | 0.512
52 | G10A A14C C34U A42G | 0.65
53 | G9C A70G | 0.615
54 | G9A U28C | 0.855
55 | G10A A37U C61G C66G | 0.623
56 | G9C C27U A42U C55G | ≤ 0.5
57 | G9C A15C C34G | ≤ 0.5
58 | G10A A21G C29A | 0.519
59 | G9C C24U U26G G68U | ≤ 0.5
60 | G9C A36C C49G A65G | 0.681
61 | G10A A40G | 0.79
62 | G10A A40U | 0.683
63 | G9C A37G C62U | ≤ 0.5
64 | G9C U13C A69C | 0.564
65 | G9C G25A | 0.721
66 | G9C A15U U16C A36U A69C | ≤ 0.5
67 | G10A A42G G50C | ≤ 0.5
68 | G10A A57G C62G C66U | ≤ 0.5
69 | G9C G48A A69C | 0.627
70 | G9A U35C A42U | ≤ 0.5
71 | G10A A14U A20G U26G C31G C34G A42U A43C G50C A70C | ≤ 0.5
72 | G9C C29G C34G | ≤ 0.5

Row | Variant | yeast fitness
73 | G10A A15C C49A C61U C62G | ≤ 0.5
74 | G9C U32A C55U A57U | ≤ 0.5
75 | G9C C55A | 0.631
76 | G9C C55U | 0.635
77 | G9C G10C C29G | ≤ 0.5
78 | G9C C22G C33A | 0.598
79 | G9C G10C | 0.68
80 | G9C A14G C55G C61U | ≤ 0.5
81 | G9C U53C C60A | ≤ 0.5
82 | G9C A14C C66U | ≤ 0.5
83 | G9C C34G U47C C49U | ≤ 0.5
84 | G10A A20U A42G C60U U64A C66A G68A A69G | ≤ 0.5
85 | G9C A20G | 0.668
86 | G9C A20U | 0.667
87 | G9A U26G A69G A70C | ≤ 0.5
88 | G9C A20G A36U | ≤ 0.5
89 | G10A A20U A70C | 0.579
90 | G9C A15U C31U U35C G51C G56A C62G | ≤ 0.5
91 | G9C A15G A21U G56A A57G G67A | 0.593
92 | G10A A43U | 0.781
93 | G10A A21C C24A A65C | 0.521
94 | G10A A14G C34G | ≤ 0.5
95 | G9C C11U C31A A40C A43U A65G C66G | ≤ 0.5
96 | G9C C27G C29G A36C C61A | ≤ 0.5

Row | Variant | yeast fitness
97 | G9C A15C U35C U59A | 0.605
98 | G9C C29A U32G C66U | ≤ 0.5
99 | G9C U19A A20G C29U A37U C62U G67A A70C | ≤ 0.5
100 | G10A A45G U59C | 0.616
101 | G9C U13C C31G A57G | ≤ 0.5
102 | G9C U35C C46U | 0.601
103 | G10A A45U C61U | 0.536
104 | G9C U26C C61A G67A | ≤ 0.5
105 | G9C C49G G50A C60G A65G A70G | ≤ 0.5
106 | G9C G50C | 0.514
107 | G9A U26G C60A | 0.539
108 | G9A U35A A37U C46U A65C | 0.633
109 | G9C A20G U35C A36G G58A G67A | ≤ 0.5
110 | G9C C55A C61U | ≤ 0.5
111 | G9C A14G G52C C60A | ≤ 0.5
112 | G9C C27U | 0.621
113 | G9A U35A A43C | ≤ 0.5
114 | G9C G10C C29G C46A | 0.59
115 | G10A A15C G25A U47C C66U | 0.558
116 | G9C A43U | 0.694
117 | G9C C31G U54A G67C A69U | ≤ 0.5
118 | G9A U53A | 0.701
119 | G9C A37G G68A | ≤ 0.5
120 | G9C A14C A15U G23A C34A | ≤ 0.5

Row | Variant | yeast fitness
121 | G9C G10C A36C G39C G48A | 0.512
122 | G9C G10C U47A | ≤ 0.5
123 | G9C G17A C27U U54A | ≤ 0.5
124 | G9C C24U C30G G51A C60U G67A | 0.543
125 | G9C C24G C29G C55U A70G | ≤ 0.5
126 | G9U C27U C29A C31A | ≤ 0.5
127 | G9C A57C | 0.56
128 | G9C C11A C33A C34A A37C A43G | ≤ 0.5
129 | G9C A20C C66A | 0.601
130 | G9A U28C A37U U47A C61U | 0.871
131 | G10A A36G G48C | 0.691
132 | G10A A45C G50C G51C C55U G68A A70C | ≤ 0.5
133 | G10A A21G C30U G50C | 0.752
134 | G10A A15G C55U | 0.591
135 | G9C C11A U47G U59A | ≤ 0.5
136 | G9A U28C G44A G51C G58C | 0.51
137 | G9A U19C A43U | 0.713
138 | G9C U16C C30U U59A C60G | ≤ 0.5
139 | G9C C29G C31U C34G A42G | 0.535
140 | G9C A20U U28A | 0.535
141 | G9C G12C A14G A20C G67C | ≤ 0.5
142 | G9C C30U U53C | ≤ 0.5
143 | G9C C30U A45G | ≤ 0.5
144 | G9C C34A C46A G56A | ≤ 0.5

Row | Variant | yeast fitness
145 | G9C U16C | 0.731
146 | G10A A20C C24U A57G C61U | ≤ 0.5
147 | G9A U53A A65C A70C | ≤ 0.5
148 | G9C A14U A42G | ≤ 0.5
149 | G9C G12A C22U C24U G58A | ≤ 0.5
150 | G9C U26A A40C C55U C66A A69U | ≤ 0.5
151 | G9C C24U U26G C62U | ≤ 0.5
152 | G10A A14U A20G U26G C31G C34G A42U A43C G50C | ≤ 0.5
153 | G9C G17C G39C A70U | ≤ 0.5
154 | G9C C34G G51A A70G | ≤ 0.5
155 | G9C U28C A42U U59G | ≤ 0.5
156 | G9C C24U U26G | 0.51
157 | G10A A15G A42C | ≤ 0.5
158 | G9C U16G C66G | ≤ 0.5
159 | G10A A21U U53A | 0.521
160 | G10A A14C C29A | ≤ 0.5
161 | G9C A42G C62G A69G | ≤ 0.5
162 | G9C U26G C55A | ≤ 0.5
163 | G9A U28G A40C A42G | 0.76
164 | G9C A15U U28G A42U | ≤ 0.5
165 | G9C A15G | 0.633
166 | G9C A37G G41A G50A | 0.532
167 | G9C A14G C29U A36C A45G G67U | ≤ 0.5
